Values after ≈ are worked out from the molar mass of the structure shown. Active and inactive are the calls of the source. The calls are words filed in the database; no cut-off is given here.
What was measured:
[1] = system: Listeria monocytogenes; assay: Antibacterial activity against Listeria monocytogenes NCTC 7973 after 24 hr by microdilution test; assay type: functional; conditions: NCTC 7973, 24 h
In short: (§1)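 Broth microdilution in LB medium, about 1.0×10^4 cfu per well; compounds from 1 mg/ml stocks in 5% DMSO. Incubated 24 h. MIC is the lowest concentration with no visible growth under a binocular microscope. Run in duplicate, repeated three times.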

[2] = system: Micrococcus flavus; assay: Bactericidal activity against Micrococcus flavus ATCC 10240 after 72 hrs by serial subcultivation method; assay type: functional; conditions: ATCC 10240, 72 h
[3] = system: Bacillus cereus; assay: Bactericidal activity against Bacillus cereus clinical isolate after 72 hrs by serial subcultivation method; assay type: functional
[4] = system: Escherichia coli; assay: Bactericidal activity against Escherichia coli ATCC 35210 after 72 hrs by serial subcultivation method; assay type: functional; conditions: ATCC 35210, 72 h
[5] = system: Pseudomonas aeruginosa; assay: Antibacterial activity against Pseudomonas aeruginosa ATCC 27853 after 24 hr by microdilution test; assay type: functional; conditions: ATCC 27853, 24 h; in short: as §1
[6] = system: Staphylococcus aureus; assay: Bactericidal activity against Staphylococcus aureus ATCC 6538 after 72 hrs by serial subcultivation method; assay type: functional; conditions: ATCC 6538, 72 h
[7] = system: Escherichia coli; assay: Antibacterial activity against Escherichia coli ATCC 35210 after 24 hr by microdilution test; assay type: functional; conditions: ATCC 35210, 24 h; in short: as §1
[8] = system: Staphylococcus aureus; assay: Antibacterial activity against Staphylococcus aureus ATCC 6538 after 24 hr by microdilution test; assay type: functional; conditions: ATCC 6538, 24 h; in short: as §1
[9] = system: Pseudomonas aeruginosa; assay: Bactericidal activity against Pseudomonas aeruginosa ATCC 27853 after 72 hrs by serial subcultivation method; assay type: functional; conditions: ATCC 27853, 72 h
[10] = system: Listeria monocytogenes; assay: Bactericidal activity against Listeria monocytogenes NCTC 7973 after 72 hrs by serial subcultivation method; assay type: functional; conditions: NCTC 7973, 72 h
[11] = system: Micrococcus flavus; assay: Antibacterial activity against Micrococcus flavus ATCC 10240 after 24 hr by microdilution test; assay type: functional; conditions: ATCC 10240, 24 h; in short: as §1
[12] = system: Bacillus cereus; assay: Antibacterial activity against Bacillus cereus clinical isolate after 24 hr by microdilution test; assay type: functional; in short: as §1
[13] = system: Aspergillus flavus; assay: Fungicidal activity against Aspergillus flavus ATCC 9643 after 72 hrs by serial subcultivation method; assay type: functional; conditions: ATCC 9643, 72 h
[14] = system: Trichoderma viride; assay: Fungicidal activity against Trichoderma viride IAM 5061 after 72 hrs by serial subcultivation method; assay type: functional; conditions: IAM 5061, 72 h
[15] = system: Penicillium ochrochloron; assay: Antifungal activity against Penicillium ochrochloron ATCC 9112 after 72 hrs by serial dilution technique; assay type: functional; conditions: ATCC 9112, 72 h
In short: (§2)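 Serial dilution in malt broth; compounds from 1 mg/ml stocks in 5% DMSO; 72 h at 28 °C. MIC is the lowest concentration with no visible growth under a binocular microscope. Run in duplicate, repeated three times.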

[16] = system: Aspergillus flavus; assay: Antifungal activity against Aspergillus flavus ATCC 9643 after 72 hrs by serial dilution technique; assay type: functional; conditions: ATCC 9643, 72 h; in short: as §2
[17] = system: Aspergillus niger; assay: Fungicidal activity against Aspergillus niger ATCC 6275 after 72 hrs by serial subcultivation method; assay type: functional; conditions: ATCC 6275, 72 h
[18] = system: Aspergillus niger; assay: Antifungal activity against Aspergillus niger ATCC 6275 after 72 hrs by serial dilution technique; assay type: functional; conditions: ATCC 6275, 72 h; in short: as §2
[19] = system: Trichoderma viride; assay: Antifungal activity against Trichoderma viride IAM 5061 after 72 hrs by serial dilution technique; assay type: functional; conditions: IAM 5061, 72 h; in short: as §2
[20] = system: Mus musculus; assay: Acute toxicity in AKR mouse up to 0.5 mmol/kg, ip; assay type: organism-based; conditions: in vivo
[21] = system: Talaromyces funiculosus; assay: Antifungal activity against Penicillium funiculosum ATCC 36839 after 72 hrs by serial dilution technique; assay type: functional; conditions: ATCC 36839, 72 h; in short: as §2
[22] = system: Penicillium ochrochloron; assay: Fungicidal activity against Penicillium ochrochloron ATCC 9112 after 72 hrs by serial subcultivation method; assay type: functional; conditions: ATCC 9112, 72 h
[23] = system: Mus musculus; assay: Antiinflammatory activity in AKR mouse assessed as inhibition of carrageenan-induced paw edema at 0.01 mmol/kg, ip measured after 3.5 hrs of carrageenan-challenge; assay type: functional
In short: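 AKR mice of both sexes (pregnant females excluded), 6-10 per group, fasted during the experiment. Edema induced by intradermal 0.05 mL of 2% carrageenin into the right hind paw. Compound given at 0.01 mmol/kg ip, suspended in water with Tween-80, at the same time as carrageenin.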

[24] = system: Aspergillus fumigatus; assay: Fungicidal activity against Aspergillus fumigatus after 72 hrs by serial subcultivation method; assay type: functional
[25] = target: T1, Prostaglandin G/H synthase 1 (Ovis aries) (UniProt P05979); assay: Inhibition of ovine COX1 assessed as inhibition of PGF2a production by enzyme immunoassay; parameters: concentration or dose not given beside the values
T1 sequence (whole entry): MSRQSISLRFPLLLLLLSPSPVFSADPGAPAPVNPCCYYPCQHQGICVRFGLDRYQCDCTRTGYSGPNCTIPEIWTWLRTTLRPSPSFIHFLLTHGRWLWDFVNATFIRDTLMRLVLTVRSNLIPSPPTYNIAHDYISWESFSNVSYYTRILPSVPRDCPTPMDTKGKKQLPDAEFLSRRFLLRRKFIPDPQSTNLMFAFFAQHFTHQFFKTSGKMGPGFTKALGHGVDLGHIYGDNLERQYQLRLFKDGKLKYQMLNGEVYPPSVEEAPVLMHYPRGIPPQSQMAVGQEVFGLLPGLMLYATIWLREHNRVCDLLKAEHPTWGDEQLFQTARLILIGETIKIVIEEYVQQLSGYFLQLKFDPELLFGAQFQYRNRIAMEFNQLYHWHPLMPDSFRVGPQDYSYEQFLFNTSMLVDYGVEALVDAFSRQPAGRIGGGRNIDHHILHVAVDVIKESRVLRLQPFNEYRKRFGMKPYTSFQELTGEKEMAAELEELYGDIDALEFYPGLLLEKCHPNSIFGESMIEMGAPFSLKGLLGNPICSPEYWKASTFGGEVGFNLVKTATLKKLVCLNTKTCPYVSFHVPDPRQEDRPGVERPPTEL
In short: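 Ovine COX-1 from a commercial screening kit, tested with 0.1 µM arachidonic acid, which is below the saturating level. COX-derived PGH2 is reduced by SnCl2 to PGF2a, quantified by enzyme immunoassay with a broad prostaglandin antibody. At least triplicate.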

[26] = system: Aspergillus fumigatus; assay: Antifungal activity against Aspergillus fumigatus after 72 hrs by serial dilution technique; assay type: functional; in short: as §2
[27] = system: Talaromyces funiculosus; assay: Fungicidal activity against Penicillium funiculosum ATCC 36839 after 72 hrs by serial subcultivation method; assay type: functional; conditions: ATCC 36839, 72 h
[28] = Inhibition of soybean lipoxygenase assessed as inhibition of sodium linolate conversion to 13-hydroperoxylinoleic acid after 4 mins by spectrophotometry; parameters: species or system Glycine max

SMILES | MIC [1] [µM] | MBC [2] [µM] | MBC [3] [µM] | MBC [4] [µM] | MIC [5] [µM] | MBC [6] [µM] | MIC [7] [µM] | MIC [8] [µM] | MBC [9] [µM] | MBC [10] [µM] | MIC [11] [µM] | MIC [12] [µM] | MFC [13] [µM] | MFC [14] [µM] | MIC [15] [µM] | MIC [16] [µM] | MFC [17] [µM] | MIC [18] [µM] | MIC [19] [µM] | MIC [21] [µM] | also measured
CN[C@@H]1[C@H](O[C@H]2[C@H](O[C@H]3[C@H](O)[C@@H](O)[C@H](N=C(N)N)[C@@H](O)[C@@H]3N=C(N)N)O[C@@H](C)[C@]2(O)C=O)O[C@@H](CO)[C@H](O)[C@H]1O [STREPTOMYCIN] | 258 (≈ 150 µg/mL) | 172 (≈ 100 µg/mL) | 86 (≈ 50 µg/mL) | 344 (≈ 200 µg/mL) | 172 (≈ 100 µg/mL) | 344 (≈ 200 µg/mL) | 172 (≈ 100 µg/mL) | 172 (≈ 100 µg/mL) | 344 (≈ 200 µg/mL) | 516 (≈ 300 µg/mL) | 86 (≈ 50 µg/mL) | 43 (≈ 25 µg/mL) | – | – | – | – | – | – | – | – | –
Cc1csc(/N=C2\NC(=O)/C(=C/c3ccccc3Cl)S2)n1 | 119 (≈ 40 µg/mL) | 59.6 (≈ 20 µg/mL) | 119 (≈ 40 µg/mL) | 119 (≈ 40 µg/mL) | 59.6 (≈ 20 µg/mL) | 119 (≈ 40 µg/mL) | 119 (≈ 40 µg/mL) | 59.6 (≈ 20 µg/mL) | 119 (≈ 40 µg/mL) | 119 (≈ 40 µg/mL) | 29.8 (≈ 10 µg/mL) | 59.6 (≈ 20 µg/mL) | 20.9 (≈ 7.02 µg/mL) | 20.9 (≈ 7.02 µg/mL) | 14.9 (≈ 5 µg/mL) | 20.9 (≈ 7.02 µg/mL) | 20.9 (≈ 7.02 µg/mL) | 14.9 (≈ 5 µg/mL) | 17.9 (≈ 6.01 µg/mL) | 17.9 (≈ 6.01 µg/mL) | Activity [20]: Non-toxic; MFC [22]: 20.9 µM (≈ 7.02 µg/mL); inhibition in vivo at 10 µmol/kg [23]: 43%; MFC [24]: 20.9 µM (≈ 7.02 µg/mL); inhibition ([25]; concentration not given here): 97%; MIC [26]: 17.9 µM (≈ 6.01 µg/mL); MFC [27]: 20.9 µM (≈ 7.02 µg/mL); IC50 ([28]; read-out: IC50): 79 µM
CC(Cc1ccc(O)c(O)c1)C(C)Cc1ccc(O)c(O)c1 (stereo not given) [NORDIHYDROGUAIARETIC ACID] | – | – | – | – | – | – | – | – | – | – | – | – | – | – | – | – | – | – | – | – | inhibition [23]: inactive; inhibition [25]: inactive; IC50 ([28]; read-out: IC50): 32 µM
COc1ccc2cc([C@H](C)C(=O)O)ccc2c1 [NAPROXEN] | – | – | – | – | – | – | – | – | – | – | – | – | – | – | – | – | – | – | – | – | inhibition [23]: inactive; inhibition ([25]; concentration not given here): 46%; IC50 [28]: Not Active
CC(=O)N1CCN(c2ccc(OCC3COC(Cn4ccnc4)(c4ccc(Cl)cc4Cl)O3)cc2)CC1 (stereo not given) [KETOCONAZOLE] | – | – | – | – | – | – | – | – | – | – | – | – | 3800 (≈ 2020 µg/mL) | 5700 (≈ 3030 µg/mL) | 3800 (≈ 2020 µg/mL) | 2850 (≈ 1510 µg/mL) | 950 (≈ 505 µg/mL) | 380 (≈ 202 µg/mL) | 4750 (≈ 2520 µg/mL) | 380 (≈ 202 µg/mL) | MFC [22]: 3800 µM (≈ 2020 µg/mL); MFC [24]: 950 µM (≈ 505 µg/mL); MIC [26]: 380 µM (≈ 202 µg/mL); MFC [27]: 950 µM (≈ 505 µg/mL)
CC1(C)S[C@@H]2[C@H](NC(=O)[C@H](N)c3ccccc3)C(=O)N2[C@H]1C(=O)O [AMPICILLIN] | 372 (≈ 130 µg/mL) | 372 (≈ 130 µg/mL) | 372 (≈ 130 µg/mL) | 492 (≈ 172 µg/mL) | 744 (≈ 260 µg/mL) | 372 (≈ 130 µg/mL) | 372 (≈ 130 µg/mL) | 248 (≈ 86.7 µg/mL) | 1240 (≈ 433 µg/mL) | 744 (≈ 260 µg/mL) | 248 (≈ 86.7 µg/mL) | 248 (≈ 86.7 µg/mL) | – | – | – | – | – | – | – | – | –

— ChEMBL document CHEMBL2311431, “Synthesis and biological evaluation of some 5-arylidene-2-(1,3-thiazol-2-ylimino)-1,3-thiazolidin-4-ones as dual anti-inflammatory/antimicrobial agents” (Bioorg Med Chem, 2013)
